In test [1] the target is T1, Prostaglandin E2 receptor EP1 subtype (Mus musculus, UniProt P35375).
T1 sequence (P35375 whole entry): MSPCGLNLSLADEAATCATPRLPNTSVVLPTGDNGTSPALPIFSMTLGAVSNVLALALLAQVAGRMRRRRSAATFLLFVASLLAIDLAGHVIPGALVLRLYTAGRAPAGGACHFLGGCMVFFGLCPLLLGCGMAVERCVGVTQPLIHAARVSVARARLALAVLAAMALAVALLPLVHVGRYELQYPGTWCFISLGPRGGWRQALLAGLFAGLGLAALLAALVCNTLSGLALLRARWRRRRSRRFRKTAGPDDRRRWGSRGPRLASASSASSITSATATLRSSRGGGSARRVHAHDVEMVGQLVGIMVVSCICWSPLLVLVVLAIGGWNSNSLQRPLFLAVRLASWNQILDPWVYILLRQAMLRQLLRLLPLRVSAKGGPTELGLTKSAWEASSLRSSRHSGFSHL
In words: Displacement of [3H]PGE2 from mouse EP1 receptor expressed in CHO cells by liquid scintillation counting. The class given is cell-based. The procedure, abridged:
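Membranes from CHO cells stably expressing mEP1, incubated with 2.5 nM [3H]PGE2 and varied test compound concentrations. Buffer: 10 mM KH2PO4-KOH, 1 mM EDTA, 10 mM MgCl2, 0.1 mM NaCl, pH 6.0. Run at 25 °C for 20 min. Filtered on GF/B and washed ice-cold before scintillation counting. Nonspecific binding measured with excess cold PGE2. IC50 from regression; Ki via the Cheng–Prusoff form.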
For orientation: Displacement assays read how much labelled ligand stays bound in the presence of the test substance.

The target of test [2] is Prostaglandin E2 receptor EP4 subtype (Mus musculus, UniProt P32240). In words: Displacement of [3H]PGE2 from mouse EP4 receptor expressed in CHO cells by liquid scintillation counting. The class given is cell-based. The procedure, abridged:
(§1)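 Mouse EP3α and EP4 CHO membrane binding: 2.5 nM [3H]PGE2 with graded test compound in pH 6.0 KH2PO4-KOH buffer (1 mM EDTA, 10 mM MgCl2, 0.1 mM NaCl), 60 min at 25 °C. Bound ligand collected on GF/B filters, washed with cold buffer, counted by liquid scintillation. Excess unlabeled PGE2 gave nonspecific binding. Ki derived from regression IC50, [L] and Kd.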

Test [3] has as its target Prostaglandin E2 receptor EP2 subtype (Mus musculus, UniProt Q62053). In words: Displacement of [3H]PGE2 from mouse EP2 receptor expressed in CHO cells by liquid scintillation counting. The class given is cell-based. In short, it runs like this: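 Membranes from CHO cells stably expressing the receptor, incubated with 2.5 nM [3H]PGE2 plus test compound over a concentration range. Buffer: 10 mM KH2PO4-KOH, 1 mM EDTA, 10 mM MgCl2, 0.1 mM NaCl, pH 6.0. Run at 25 °C for 60 min. Stopped by GF/B filtration with ice-cold buffer wash, then scintillation counted. Excess unlabeled PGE2 defined nonspecific binding. IC50 taken from the regression curve; Ki = IC50/(1+[L]/Kd).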

Test [4] concerns the target T2, Prostaglandin E2 receptor EP3 subtype (Mus musculus, UniProt P30557).
T2 sequence (P30557 whole entry): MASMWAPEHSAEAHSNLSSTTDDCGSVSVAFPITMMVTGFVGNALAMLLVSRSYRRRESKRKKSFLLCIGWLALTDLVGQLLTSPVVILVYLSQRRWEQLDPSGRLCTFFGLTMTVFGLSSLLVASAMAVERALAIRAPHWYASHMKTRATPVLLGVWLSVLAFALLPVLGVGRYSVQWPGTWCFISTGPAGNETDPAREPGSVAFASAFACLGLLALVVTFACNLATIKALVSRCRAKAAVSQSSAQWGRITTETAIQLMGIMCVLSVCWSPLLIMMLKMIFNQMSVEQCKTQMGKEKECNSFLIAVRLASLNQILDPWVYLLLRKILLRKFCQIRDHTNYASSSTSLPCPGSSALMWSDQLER
The test can be described thus: Antagonist activity at mouse EP3alpha receptor expressed in CHo cells assessed as inhibition of PGE2-stimulated intracellular calcium concentration. The class given is functional, cell-based. The procedure, abridged:
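CHO cells expressing mEP3α were plated at 1×10^4 cells/well and grown 2 days in 10% FBS/αMEM at 37 °C, 5% CO2. Cells were loaded 1 h with 5 µM Fura-2/AM, 20 µM indomethacin and 2.5 mM probenecid. Assay buffer was HBSS with 0.1% BSA, 2 µM indomethacin, 2.5 mM probenecid and 10 mM HEPES, with 1 h dark equilibration at room temperature. Test compound was added with 10 nM PGE2; fluorescence read at 340/380 nm excitation, 500 nm emission. IC50 from percent inhibition of the PGE2 Ca2+ peak.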
Background: Calcium flux is commonly read through the fluorescence of an indicator in the cells.

The target in test [5] is T2, Prostaglandin E2 receptor EP3 subtype. The test can be described thus: Displacement of [3H]PGE2 from mouse EP3 receptor expressed in CHO cells by liquid scintillation counting. The class given is cell-based. In short, it runs like this: as §1

From ChEMBL document CHEMBL1152570, “Discovery of a series of acrylic acids and their derivatives as chemical leads for selective EP3 receptor antagonists” (Bioorg Med Chem, 2009) come the findings set out here.

The Ki is a dissociation constant, usually derived from enzyme kinetics or from competition with a known ligand. A word on the IC50: it is the concentration that inhibits the measured activity by half.

Structures are written as SMILES.

Chain of Prostaglandin E2 receptor EP4 subtype (P32240 whole entry): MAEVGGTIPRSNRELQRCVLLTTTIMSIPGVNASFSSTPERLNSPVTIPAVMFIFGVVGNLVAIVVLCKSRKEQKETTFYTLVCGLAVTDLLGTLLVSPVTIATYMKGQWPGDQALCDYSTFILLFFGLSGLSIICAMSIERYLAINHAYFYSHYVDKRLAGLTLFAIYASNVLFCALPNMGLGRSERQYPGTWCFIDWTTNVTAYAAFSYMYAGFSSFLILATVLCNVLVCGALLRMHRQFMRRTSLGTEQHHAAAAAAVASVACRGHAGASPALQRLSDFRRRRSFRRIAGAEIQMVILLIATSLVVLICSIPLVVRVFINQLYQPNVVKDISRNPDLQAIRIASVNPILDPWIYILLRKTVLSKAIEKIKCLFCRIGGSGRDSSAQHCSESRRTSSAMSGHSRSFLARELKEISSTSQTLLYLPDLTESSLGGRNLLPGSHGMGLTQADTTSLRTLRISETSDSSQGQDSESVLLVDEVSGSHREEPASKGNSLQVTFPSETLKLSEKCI
Chain of Prostaglandin E2 receptor EP2 subtype (Q62053 whole entry): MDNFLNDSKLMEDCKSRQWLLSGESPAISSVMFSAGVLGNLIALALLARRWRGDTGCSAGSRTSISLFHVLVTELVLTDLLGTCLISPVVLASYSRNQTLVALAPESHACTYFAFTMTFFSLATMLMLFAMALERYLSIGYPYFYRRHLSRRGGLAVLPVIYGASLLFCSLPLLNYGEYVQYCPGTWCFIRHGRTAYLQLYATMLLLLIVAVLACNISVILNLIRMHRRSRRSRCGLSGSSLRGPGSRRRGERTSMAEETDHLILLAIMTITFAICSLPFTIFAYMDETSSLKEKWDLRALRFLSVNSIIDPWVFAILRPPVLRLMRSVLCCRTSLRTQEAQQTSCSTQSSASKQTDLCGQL

For `O=C(O)/C=C/c1ccc(COc2ccccc2)cc1OCCc1ccc2ccccc2c1`, the Ki in test [1] was over 10000 nM; in test [2] it was 2600 nM; in test [3], 9200 nM; in test [5] it was 130 nM. The IC50 in test [4] came out at 140 nM.

As to `COc1ccc(/C=C/C(=O)O)c(OCCC2(C)CCc3c(C)c(O)c(C)c(C)c3O2)c1` (stereo not given), the inhibition constant (Ki) was over 10000 nM in test [1], 920 nM in test [2], 6800 nM in test [3] and over 10000 nM in test [5]. Further, in test [4], the IC50 is over 10000 nM.

For `Cc1c(C)c2c(c(C)c1O)CCC(C)(CCOc1cc(Cn3ccnc3)ccc1/C=C/C(=O)O)O2` (stereo not given), the Ki in test [1] is over 10000 nM; in test [2], over 10000 nM; in test [3] it was over 10000 nM; in test [5] it was 63 nM. In addition, the IC50 in test [4] was 600 nM.

With `Cc1c(C)c2c(c(C)c1O)CCC(C)(CCOc1ccccc1/C=C/C(=O)O)O2` (stereo not given), the Ki in test [1] was over 10000 nM; in test [2] it was 2600 nM; in test [3], 1200 nM; in test [5], 530 nM. In addition, the IC50 in test [4] came out at 4800 nM.

Take `O=C(O)/C=C/c1ccc(Cn2ccnc2)cc1OCCc1cc2ccccc2o1`: the Ki in test [1] is over 10000 nM; in test [2] it was 4300 nM; in test [3], over 10000 nM; in test [5] it was 44 nM. In test [4], the IC50 is 330 nM.

As for `O=C(O)/C=C/c1ccc(Cc2cccs2)cc1OCCc1ccc2ccccc2c1`, the Ki was over 10000 nM in test [1], 2200 nM in test [2], 2100 nM in test [3] and 150 nM in test [5]. For the same compound, the IC50 in test [4] was 150 nM.

For `Cc1ccc(/C=C/C(=O)O)c(OCCC2(C)CCc3c(C)c(O)c(C)c(C)c3O2)c1` (stereo not given), the Ki in test [1] is over 10000 nM; in test [2], 2200 nM; in test [3] it was 5700 nM; in test [5] it was 940 nM. Moreover, in test [4], the IC50 is 3100 nM.

For `O=C(O)CCCc1ccc(Cn2cccn2)cc1OCCc1ccc2ccccc2c1`, the Ki was determined as 4000 nM in test [1], 1400 nM in test [2], 1800 nM in test [3] and 39 nM in test [5]. Also, the IC50 in test [4] came out at 460 nM.

Regarding `O=C(O)C#Cc1ccc(Cn2cccn2)cc1OCCc1ccc2ccccc2c1`, the Ki in test [1] is over 10000 nM; in test [2] it was 2900 nM; in test [3] it was over 10000 nM; in test [5], 99 nM. Moreover, the concentration for half-maximal inhibition (IC50) in test [4] was 1200 nM.

For `O=C(O)/C=C/c1ccc(Cn2ccnc2)cc1OCCCOc1ccccc1`, the Ki in test [1] was over 10000 nM; in test [2], over 10000 nM; in test [3], over 10000 nM; in test [5], 280 nM. Further, in test [4], the IC50 amounted to 3000 nM.

Regarding `O=C(O)/C=C/c1ccc(Cn2ccnc2)cc1OCCCCOc1ccccc1`, the inhibition constant (Ki) in test [1] was over 10000 nM; in test [2] it was over 10000 nM; in test [3], over 10000 nM; in test [5], 220 nM. Besides, the concentration for half-maximal inhibition (IC50) in test [4] amounted to 3500 nM.

On to `O=C(O)/C=C/c1ccc(OCc2ccccc2)cc1OCCc1ccc2ccccc2c1`, for which the Ki in test [1] was over 10000 nM; in test [2] it was over 10000 nM; in test [3], 1200 nM; in test [5], 850 nM. Moreover, the half-maximal inhibitory concentration (IC50) in test [4] turned out to be 1500 nM.

For the compound `O=C(O)COc1ccc(Cn2cccn2)cc1OCCc1ccc2ccccc2c1`, the inhibition constant (Ki) is over 10000 nM in test [1], over 10000 nM in test [2], over 10000 nM in test [3] and 260 nM in test [5]. Moreover, the IC50 in test [4] is 2600 nM.

Take `O=C(O)/C=C/c1ccc(Cc2ccccc2)cc1OCCc1ccc2ccccc2c1`: the inhibition constant Ki in test [1] is over 10000 nM; in test [2], 2100 nM; in test [3], over 10000 nM; in test [5] it was 130 nM. Also, in test [4], the IC50 came out at 400 nM.

With `O=C(O)/C=C/c1ccc(CN2CCCC2=O)cc1OCCc1ccc2ccccc2c1`, the inhibitory constant (Ki) amounted to 6400 nM in test [1], 2300 nM in test [2], 5900 nM in test [3] and 110 nM in test [5]. Besides, in test [4], the IC50 came out at 580 nM.
